Test results as given in ChEMBL document CHEMBL3739335, “Phosphonooxymethyl Prodrug of Triptolide: Synthesis, Physicochemical Characterization, and Efficacy in Human Colon Adenocarcinoma and Ovarian Cancer Xenografts” (J Med Chem, 2015).
Activity calls are given as the source filed them. The rule behind the calls is not given here.

What was measured:
[1] = Chemical stability of the compound in buffer assessed as compound remaining at pH 2 after 8 hrs by HPLC analysis; assay type: physicochemical; conditions: read-out: Stability
[2] = test system: HT-29; experiment: Antitumor activity against human HT-29 cells xenografted in athymic nude mouse at 0.9 mg/kg, ip qd administered for 2 weeks followed by 3 times per week; assay type: functional, organism-based
How it was run: (§1)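 Female athymic nude mice, 7–9 weeks, implanted s.c. on right flank with 1.74 × 10^6 HT-29 cells (ATCC, mycoplasma/rodent-pathogen tested) in 50% Matrigel/50% McCoy's 5A; randomized at mean tumor 110 mm3, 10/group. IP dosing in USP saline, 0.2 mL, over a 28-day treatment period. Tumor volume by caliper (L × W2/2) at least twice weekly, tumor weight at necropsy, survival, body weight.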

[3] = Chemical stability of the compound in buffer assessed as compound remaining at pH 6 after 2 hrs by HPLC analysis; assay type: physicochemical; conditions: read-out: Stability
[4] = target: T1, alkaline phosphatase (Bos taurus, UniProt P09487); experiment: Half life of the compound in glycine buffer assessed as bovine intestinal mucosal alkaline phosphatase-mediated compound degradation at pH 9.8; assay type: ADME; conditions: cattle
T1 sequence (P09487 whole entry): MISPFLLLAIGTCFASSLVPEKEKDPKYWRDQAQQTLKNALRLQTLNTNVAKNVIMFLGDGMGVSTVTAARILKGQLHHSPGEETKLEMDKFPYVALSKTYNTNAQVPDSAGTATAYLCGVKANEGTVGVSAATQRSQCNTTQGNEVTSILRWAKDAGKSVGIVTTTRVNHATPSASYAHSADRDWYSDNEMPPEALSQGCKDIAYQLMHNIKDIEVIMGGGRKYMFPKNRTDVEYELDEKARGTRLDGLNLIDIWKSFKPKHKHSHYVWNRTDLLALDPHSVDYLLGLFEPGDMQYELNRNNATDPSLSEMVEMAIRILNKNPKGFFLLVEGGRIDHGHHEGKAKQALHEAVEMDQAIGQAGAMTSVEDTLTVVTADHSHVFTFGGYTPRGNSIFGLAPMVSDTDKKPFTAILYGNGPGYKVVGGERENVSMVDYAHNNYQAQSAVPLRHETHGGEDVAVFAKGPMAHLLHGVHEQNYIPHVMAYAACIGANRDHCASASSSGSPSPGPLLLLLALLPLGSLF
How it was run: (§2)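 Conversion in glycine buffer pH 9.8 with alkaline phosphatase from bovine intestinal mucosa; loss of compound and formation of triptolide followed, first-order fit for half-life. Control run in same buffer without enzyme for 1 h.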

[5] = Chemical stability of the compound in buffer assessed as compound remaining at pH 6 after 8 hrs by HPLC analysis; assay type: physicochemical; conditions: read-out: Stability
[6] = Chemical stability of the compound in buffer assessed as compound remaining at pH 1 after 24 hrs by HPLC analysis; assay type: physicochemical; conditions: read-out: Stability
[7] = Shelf life of the compound in buffer assessed as time for 10% loss of compound at 4 degC at pH 7.4; assay type: physicochemical
How it was run: (§3)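 Pseudo-first-order kobsd at each temperature was fitted to an Arrhenius plot, which was extrapolated to 25 and 4 °C. t1/2 and t90 (time for 10% loss) were calculated from the extrapolated kobsd.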

[8] = Chemical stability of the compound in buffer assessed as compound remaining at pH 4 after 2 hrs by HPLC analysis; assay type: physicochemical; conditions: read-out: Stability
[9] = Chemical stability of the compound in buffer assessed as compound remaining at pH 9 after 4 hrs by HPLC analysis; assay type: physicochemical; conditions: read-out: Stability
[10] = Chemical stability of the compound in buffer assessed as compound remaining at pH 7.4 after 2 hrs by HPLC analysis; assay type: physicochemical; conditions: read-out: Stability
[11] = Stability of the compound in glycine buffer at pH 9.8 after 1 hr in absence of bovine intestinal mucosal alkaline phosphatase; assay type: physicochemical; conditions: pH 9.8, 1 h; how it was run: as §2
[12] = test system: Mus musculus; experiment: Toxicity in athymic nude mouse xenografted with human HT-29 cells assessed as mortality at 0.9 mg/kg, ip administered for 2 weeks; assay type: organism-based; conditions: in vivo, 336 h
[13] = Chemical stability of the compound in buffer assessed as compound remaining at pH 6 after 1 hr by HPLC analysis; assay type: physicochemical; conditions: read-out: Stability
[14] = Stability of the compound in simulated gastric fluid assessed as compound remaining after 8 hrs by HPLC analysis
[15] = Chemical stability of the compound in buffer assessed as compound remaining at pH 9 after 8 hrs by HPLC analysis; assay type: physicochemical; conditions: read-out: Stability
[16] = test system: Mus musculus; experiment: Toxicity in athymic nude mouse xenografted with human A2780 cells assessed as morbidity at 0.6 to 0.9 mg/kg, po administered for 30 days; assay type: organism-based; conditions: in vivo, 720 h
How it was run: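 Female athymic nude mice, 7–9 weeks old, received 2.5 × 10^6 A2780 cells subcutaneously in the flank in 50% Matrigel/RPMI 1640. Mice were randomized at a mean tumor volume of 188 mm3, 10 per group. Daily oral gavage in USP saline (0.2 mL) for 30 days, dosed on group-mean body weight. Clinical signs, survival and body weights were recorded.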

[17] = Chemical stability of the compound in buffer assessed as compound remaining at pH 2 after 2 hrs by HPLC analysis; assay type: physicochemical; conditions: read-out: Stability
[18] = test system: Mus musculus; experiment: Toxicity in athymic nude mouse xenografted with human HT-29 cells assessed as mortality at 0.9 mg/kg, ip administered for 2 weeks followed by 3 times per week; assay type: organism-based; conditions: in vivo, 336 h
How it was run: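 Female athymic nude mice, 7–9 weeks old, received 1.74 × 10^6 HT-29 cells subcutaneously in the right flank in 50% Matrigel/McCoy's 5A. Randomized at 110 mm3, 10 per group. Intraperitoneal dosing in USP saline (0.2 mL) over a 28-day period on the stated schedule. Body weights were taken twice weekly; clinical signs and survival were recorded.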

[19] = Chemical stability of the compound in buffer assessed as compound remaining at pH 1 after 1 hr by HPLC analysis; assay type: physicochemical; conditions: read-out: Stability
[20] = Chemical stability of the compound in buffer assessed as compound remaining at pH 4 after 24 hrs by HPLC analysis; assay type: physicochemical; conditions: read-out: Stability
[21] = test system: HT-29; experiment: Antitumor activity against human HT-29 cells xenografted in athymic nude mouse at 0.3 to 0.9 mg/kg, ip qd administered for 28 days; assay type: functional, organism-based; how it was run: as §1
[22] = Chemical stability of the compound in buffer assessed as compound remaining at pH 2 after 1 hr by HPLC analysis; assay type: physicochemical; conditions: read-out: Stability
[23] = Chemical stability of the compound in buffer assessed as pseudo-first-order rate constant at 50 degC at pH 7.4 by Arrhenius plot analysis; assay type: physicochemical
[24] = Chemical stability of the compound in buffer assessed as compound remaining at pH 9 after 2 hrs by HPLC analysis; assay type: physicochemical; conditions: read-out: Stability
[25] = Chemical stability of the compound in buffer assessed as compound remaining at pH 4 after 4 hrs by HPLC analysis; assay type: physicochemical; conditions: read-out: Stability
[26] = Half life of the compound in buffer at 4 degC at pH 7.4; assay type: physicochemical; how it was run: as §3
[27] = Chemical stability of the compound in buffer assessed as compound remaining at pH 1 after 2 hrs by HPLC analysis; assay type: physicochemical; conditions: read-out: Stability
[28] = Chemical stability of the compound in buffer assessed as compound remaining at pH 4 after 8 hrs by HPLC analysis; assay type: physicochemical; conditions: read-out: Stability
[29] = Stability of the compound in simulated gastric fluid assessed as compound remaining after 4 hrs by HPLC analysis

Which remaining at 8 h [1] does the source give for `CC(C)[C@]12O[C@H]1[C@@H]1O[C@]13[C@]1(O[C@H]1C[C@H]1C4=C(CC[C@@]13C)C(=O)OC4)[C@@H]2OCOP(=O)([O-])[O-].[Na+].[Na+]` [MINNELIDE] here?
Its remaining at 8 h is 94%.

And the Activity [2]?
The Activity was “Active”.

What about the remaining at 2 h [3] of the same molecule?
The remaining at 2 h was 100%.

What about the half-life [4] of the same molecule?
The half-life was 2 min.

What about the remaining at 8 h [5] of the same molecule?
The remaining at 8 h was 100%.

And the remaining at 24 h [6]?
Its remaining at 24 h is 0%.

What about the Time [7] of the same molecule?
Its Time is 1.9 yr.

And the remaining at 2 h [8]?
Its remaining at 2 h is 100%.

What about the remaining at 4 h [9] of the same molecule?
Its remaining at 4 h is 100%.

What about the remaining at 2 h [10] of the same molecule?
Its remaining at 2 h is 100%.

What about the Stability [11] of the same molecule?
Its Stability is “Stable”.

What about the Activity [12] of the same molecule?
Its Activity is “Toxic”.

What about the remaining at 1 h [13] of the same molecule?
Its remaining at 1 h is 100%.

And the remaining at 8 h [14]?
Its remaining at 8 h is 47%.

What about the remaining at 8 h [15] of the same molecule?
Its remaining at 8 h is 100%.

What about the Activity [16] of the same molecule?
The Activity was “Toxic”.

What about the remaining at 2 h [17] of the same molecule?
The remaining at 2 h was 97%.

And the Activity [18]?
The Activity was “Toxic”.

And the remaining at 1 h [19]?
Its remaining at 1 h is 89%.

What about the remaining at 24 h [20] of the same molecule?
Its remaining at 24 h is 99%.

What about the Activity [21] of the same molecule?
The Activity was “Active”.

What about the remaining at 1 h [22] of the same molecule?
Its remaining at 1 h is 98%.

And the K [23]?
Its K is 0.001052 h⁻¹.

And the remaining at 2 h [24]?
The remaining at 2 h was 100%.

What about the remaining at 4 h [25] of the same molecule?
The remaining at 4 h was 100%.

And the t1/2 [26]?
Its t1/2 is 12.2 yr.

And the remaining at 2 h [27]?
The remaining at 2 h was 79%.

What about the remaining at 8 h [28] of the same molecule?
The remaining at 8 h was 99%.

What about the remaining at 4 h [29] of the same molecule?
Its remaining at 4 h is 71%.
